According to ChEMBL document CHEMBL4004831, “Naphthalene diimide-polyamine hybrids as antiproliferative agents: Focus on the architecture of the polyamine chains” (Eur J Med Chem, 2017):

Key:
RPMI-8226 = experiment: Growth inhibition of human RPMI8226 cells incubated for 48 hrs by sulforhodamine B assay; assay type: functional; conditions: RPMI-8226, 48 h
PC-3 = experiment: Growth inhibition of human PC3 cells incubated for 48 hrs by sulforhodamine B assay; assay type: functional; conditions: PC-3, 48 h
UO-31 = experiment: Growth inhibition of human UO31 cells incubated for 48 hrs by sulforhodamine B assay; assay type: functional; conditions: UO-31, 48 h
SNB-75 = experiment: Growth inhibition of human SNB75 cells incubated for 48 hrs by sulforhodamine B assay; assay type: functional; conditions: SNB-75, 48 h
SK-MEL-2 = experiment: Growth inhibition of human SK-MEL-2 cells incubated for 48 hrs by sulforhodamine B assay; assay type: functional; conditions: SK-MEL-2, 48 h
SR = experiment: Growth inhibition of human SR cells incubated for 48 hrs by sulforhodamine B assay; assay type: functional
LOX IMVI = experiment: Growth inhibition of human LOXIMVI cells incubated for 48 hrs by sulforhodamine B assay; assay type: functional
NCI/ADR-RES = experiment: Growth inhibition of human NCI-ADR-RES cells incubated for 48 hrs by sulforhodamine B assay; assay type: functional
SN12C = experiment: Growth inhibition of human SN12C cells incubated for 48 hrs by sulforhodamine B assay; assay type: functional
[1] = Stabilization of 5'Dabcyl/3'FAM labeled duplex DNA (unknown origin) assessed as increase in melting temperature at 2.5 uM pretreated for 5 mins at 30 degreeC followed by 5 mins incubation at 95 degreeC by fluorescence assay
Outline: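 FRET melting in LiP buffer (10 mM LiOH, 50 mM KCl, pH 7.0 with H3PO4), ex 488 nm, em 520 nm. Samples were held 5 min at 30 °C, heated at 1 °C/min to 95 °C, held 5 min, then re-annealed. Tm came from first derivatives; ΔTm = shift with ligand at 2.5; at least three runs.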

IGROV-1 = experiment: Growth inhibition of human IGROV1 cells incubated for 48 hrs by sulforhodamine B assay; assay type: functional; conditions: IGROV-1, 48 h
M14 = experiment: Growth inhibition of human M14 cells incubated for 48 hrs by sulforhodamine B assay; assay type: functional; conditions: M14, 48 h
OVCAR-3 = experiment: Growth inhibition of human OVCAR3 cells incubated for 48 hrs by sulforhodamine B assay; assay type: functional; conditions: OVCAR-3, 48 h
HL-60 = experiment: Growth inhibition of human HL60 cells incubated for 48 hrs by sulforhodamine B assay; assay type: functional; conditions: HL-60, 48 h
SK-MEL-28 = experiment: Growth inhibition of human SK-MEL-28 cells incubated for 48 hrs by sulforhodamine B assay; assay type: functional; conditions: SK-MEL-28, 48 h
SK-OV-3 = experiment: Growth inhibition of human SKOV3 cells incubated for 48 hrs by sulforhodamine B assay; assay type: functional; conditions: SK-OV-3, 48 h
OVCAR-5 = experiment: Growth inhibition of human OVCAR5 cells incubated for 48 hrs by sulforhodamine B assay; assay type: functional; conditions: OVCAR-5, 48 h
NCI-H226 = experiment: Growth inhibition of human NCI-H226 cells incubated for 48 hrs by sulforhodamine B assay; assay type: functional; conditions: NCI-H226, 48 h
A549 = experiment: Growth inhibition of human A549/ATCC cells incubated for 48 hrs by sulforhodamine B assay; assay type: functional; conditions: A549, 48 h
CAKI-1 = experiment: Growth inhibition of human Caki1 cells incubated for 48 hrs by sulforhodamine B assay; assay type: functional; conditions: CAKI-1, 48 h
UACC-62 = experiment: Growth inhibition of human UACC62 cells incubated for 48 hrs by sulforhodamine B assay; assay type: functional; conditions: UACC-62, 48 h
SK-MEL-5 = experiment: Growth inhibition of human SK-MEL-5 cells incubated for 48 hrs by sulforhodamine B assay; assay type: functional; conditions: SK-MEL-5, 48 h
SNB-19 = experiment: Growth inhibition of human SNB19 cells incubated for 48 hrs by sulforhodamine B assay; assay type: functional; conditions: SNB-19, 48 h
MDA-MB-231 = experiment: Growth inhibition of human MDA-MB-231 cells incubated for 48 hrs by sulforhodamine B assay; assay type: functional; conditions: MDA-MB-231, 48 h
Malme-3M = experiment: Growth inhibition of human MALME-3M cells incubated for 48 hrs by sulforhodamine B assay; assay type: functional
BT-549 = experiment: Growth inhibition of human BT549 cells incubated for 48 hrs by sulforhodamine B assay; assay type: functional; conditions: BT-549, 48 h
NCI-H460 = experiment: Growth inhibition of human NCI-H460 cells incubated for 48 hrs by sulforhodamine B assay; assay type: functional; conditions: NCI-H460, 48 h
NCI-H522 = experiment: Growth inhibition of human NCI-H522 cells incubated for 48 hrs by sulforhodamine B assay; assay type: functional; conditions: NCI-H522, 48 h
MDA-MB-435 = experiment: Growth inhibition of human MDA-MB-435 cells incubated for 48 hrs by sulforhodamine B assay; assay type: functional; conditions: MDA-MB-435, 48 h
K562 = experiment: Growth inhibition of human K562 cells incubated for 48 hrs by sulforhodamine B assay; assay type: functional; conditions: K562, 48 h
Hs-578T = experiment: Growth inhibition of human Hs 578T cells incubated for 48 hrs by sulforhodamine B assay; assay type: functional
OVCAR-4 = experiment: Growth inhibition of human OVCAR4 cells incubated for 48 hrs by sulforhodamine B assay; assay type: functional; conditions: OVCAR-4, 48 h
CCRF-CEM = experiment: Growth inhibition of human CCRF-CEM cells incubated for 48 hrs by sulforhodamine B assay; assay type: functional
HT-29 = experiment: Growth inhibition of human HT-29 cells incubated for 48 hrs by sulforhodamine B assay; assay type: functional; conditions: HT-29, 48 h
786-0 = experiment: Growth inhibition of human 786-0 cells incubated for 48 hrs by sulforhodamine B assay; assay type: functional; conditions: 786-0, 48 h
SW-620 = experiment: Growth inhibition of human SW620 cells incubated for 48 hrs by sulforhodamine B assay; assay type: functional; conditions: SW-620, 48 h
HCT-116 = experiment: Growth inhibition of human HCT116 cells incubated for 48 hrs by sulforhodamine B assay; assay type: functional; conditions: HCT-116, 48 h
HOP-62 = experiment: Growth inhibition of human HOP62 cells incubated for 48 hrs by sulforhodamine B assay; assay type: functional; conditions: HOP-62, 48 h
HCT-15 = experiment: Growth inhibition of human HCT15 cells incubated for 48 hrs by sulforhodamine B assay; assay type: functional; conditions: HCT-15, 48 h
SF-268 = experiment: Growth inhibition of human SF268 cells incubated for 48 hrs by sulforhodamine B assay; assay type: functional; conditions: SF-268, 48 h
TK-10 = experiment: Growth inhibition of human TK10 cells incubated for 48 hrs by sulforhodamine B assay; assay type: functional; conditions: TK-10, 48 h
KM12 = experiment: Growth inhibition of human KM12 cells incubated for 48 hrs by sulforhodamine B assay; assay type: functional; conditions: KM12, 48 h
MDA-MB-468 = experiment: Growth inhibition of human MDA-MB-468 cells incubated for 48 hrs by sulforhodamine B assay; assay type: functional; conditions: MDA-MB-468, 48 h
ACHN = experiment: Growth inhibition of human ACHN cells incubated for 48 hrs by sulforhodamine B assay; assay type: functional

CNCCCNCCCCNCCCN1C(=O)c2ccc3c4c(ccc(c24)C1=O)C(=O)N(CCCNCc1ccccc1OC)C3=O
GI50 (RPMI-8226): 3000 nM
GI50 (PC-3): 7450 nM
GI50 (UO-31): 4310 nM
GI50 (SNB-75): 1050 nM
GI50 (SK-MEL-2): 4460 nM
GI50 (SR): 4420 nM
GI50 (LOX IMVI): 3030 nM
GI50 (NCI/ADR-RES): 7090 nM
GI50 (SN12C): 2950 nM
ΔTm [1]: 17.1 °C
GI50 (IGROV-1): 3020 nM
GI50 (M14): 2630 nM
GI50 (OVCAR-3): 2930 nM
GI50 (HL-60): 3680 nM
GI50 (SK-MEL-28): 1400 nM
GI50 (SK-OV-3): 6190 nM
GI50 (OVCAR-5): 5350 nM
GI50 (NCI-H226): 2170 nM
GI50 (A549): 3450 nM
GI50 (CAKI-1): 2250 nM
GI50 (UACC-62): 711 nM
GI50 (SK-MEL-5): 813 nM
GI50 (SNB-19): 3790 nM
GI50 (MDA-MB-231): 4630 nM
GI50 (Malme-3M): 939 nM
GI50 (BT-549): 3400 nM
GI50 (NCI-H460): 2530 nM
GI50 (NCI-H522): 5620 nM
GI50 (MDA-MB-435): 795 nM
GI50 (K562): 2780 nM
GI50 (Hs-578T): 2900 nM
GI50 (OVCAR-4): 1700 nM
GI50 (CCRF-CEM): 2770 nM
GI50 (HT-29): 3360 nM
GI50 (786-0): 3360 nM
GI50 (SW-620): 2160 nM
GI50 (HCT-116): 2040 nM
GI50 (HOP-62): 2330 nM
GI50 (HCT-15): 4270 nM
GI50 (SF-268): 3510 nM
GI50 (TK-10): 4080 nM
GI50 (KM12): 2750 nM
GI50 (MDA-MB-468): 1890 nM
GI50 (ACHN): 2860 nM

CNCCCNCCCN1C(=O)c2ccc3c4c(ccc(c24)C1=O)C(=O)N(CCCNCc1ccccc1OC)C3=O
GI50 (RPMI-8226): 1640 nM
GI50 (PC-3): 1600 nM
GI50 (UO-31): 5880 nM
GI50 (SNB-75): 1110 nM
GI50 (SK-MEL-2): 1750 nM
GI50 (SR): 270 nM
GI50 (LOX IMVI): 1520 nM
GI50 (NCI/ADR-RES): 12100 nM
GI50 (SN12C): 1460 nM
ΔTm [1]: 9.5 °C
GI50 (IGROV-1): 1450 nM
GI50 (M14): 1320 nM
GI50 (OVCAR-3): 1370 nM
GI50 (HL-60): 2000 nM
GI50 (SK-MEL-28): 1010 nM
GI50 (SK-OV-3): 2950 nM
GI50 (OVCAR-5): 1250 nM
GI50 (NCI-H226): 1420 nM
GI50 (A549): 577 nM
GI50 (UACC-62): 1520 nM
GI50 (SK-MEL-5): 1100 nM
GI50 (SNB-19): 1680 nM
GI50 (MDA-MB-231): 2900 nM
GI50 (Malme-3M): 633 nM
GI50 (BT-549): 5030 nM
GI50 (NCI-H460): 429 nM
GI50 (NCI-H522): 1230 nM
GI50 (MDA-MB-435): 1070 nM
GI50 (K562): 408 nM
GI50 (Hs-578T): 3020 nM
GI50 (OVCAR-4): 641 nM
GI50 (CCRF-CEM): 465 nM
GI50 (HT-29): 381 nM
GI50 (786-0): 1270 nM
GI50 (SW-620): 365 nM
GI50 (HCT-116): 270 nM
GI50 (HOP-62): 1240 nM
GI50 (HCT-15): 2360 nM
GI50 (SF-268): 1030 nM
GI50 (TK-10): 2580 nM
GI50 (KM12): 1180 nM
GI50 (MDA-MB-468): 1000 nM
GI50 (ACHN): 500 nM

COc1ccccc1CNCCCN1C(=O)c2ccc3c4c(ccc(c24)C1=O)C(=O)N(CCCN)C3=O
GI50 (RPMI-8226): 1110 nM
GI50 (PC-3): 1660 nM
GI50 (UO-31): 1500 nM
GI50 (SNB-75): 1580 nM
GI50 (SK-MEL-2): 1440 nM
GI50 (SR): 167 nM
GI50 (LOX IMVI): 526 nM
GI50 (NCI/ADR-RES): 2900 nM
GI50 (SN12C): 1170 nM
ΔTm [1]: 6.7 °C
GI50 (IGROV-1): 1000 nM
GI50 (M14): 1060 nM
GI50 (OVCAR-3): 301 nM
GI50 (HL-60): 1560 nM
GI50 (SK-MEL-28): 1730 nM
GI50 (SK-OV-3): 2670 nM
GI50 (OVCAR-5): 1950 nM
GI50 (NCI-H226): 1780 nM
GI50 (A549): 1760 nM
GI50 (CAKI-1): 1760 nM
GI50 (UACC-62): 369 nM
GI50 (SK-MEL-5): 246 nM
GI50 (SNB-19): 1510 nM
GI50 (MDA-MB-231): 1590 nM
GI50 (Malme-3M): 366 nM
GI50 (BT-549): 1660 nM
GI50 (NCI-H460): 524 nM
GI50 (NCI-H522): 1570 nM
GI50 (MDA-MB-435): 196 nM
GI50 (K562): 1090 nM
GI50 (Hs-578T): 1740 nM
GI50 (OVCAR-4): 257 nM
GI50 (CCRF-CEM): 433 nM
GI50 (HT-29): 1310 nM
GI50 (786-0): 1940 nM
GI50 (SW-620): 442 nM
GI50 (HCT-116): 394 nM
GI50 (HOP-62): 1240 nM
GI50 (HCT-15): 1410 nM
GI50 (SF-268): 1230 nM
GI50 (TK-10): 1640 nM
GI50 (KM12): 1620 nM
GI50 (MDA-MB-468): 406 nM
GI50 (ACHN): 1660 nM
